Laboratory results reported in ChEMBL document CHEMBL1165943, “Design and synthesis of new anticancer pyrimidines with multiple-kinase inhibitory effect” (Bioorg Med Chem, 2010).

Experiments:
Format in all cases: functional
UACC-62 = test: Cytotoxicity against human UACC62 cells assessed as cell growth at 10 uM; settings: Homo sapiens, UACC-62; read-out: Activity
Procedure, shortened: (§1)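 Single-dose screen at 10 μM across the 60-cell-line panel. Cells grown in RPMI 1640 with 5% FBS and 2 mM L-glutamine, seeded at 5,000–40,000 cells/well according to doubling time, and treated 24 h later. Exposure lasted 48 h at 37 °C, 5% CO₂. Adherent cells were fixed with cold TCA, suspension cells were fixed settled, and both were stained with SRB and read at 515 nm. Growth % was recorded, with inhibition % = 100 − growth %.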

NCI-H322M = test: Cytotoxicity against human NCI-H322M cells assessed as cell growth at 10 uM; settings: for growth at 10 µM: Homo sapiens, NCI-H322M, read-out: Activity; procedure, shortened: as §1
MDA-MB-435 = test: Cytotoxicity against human MDA-MB-435 cells assessed as cell growth at 10 uM; settings: read-out: Activity; procedure, shortened: as §1
KM12 = test: Cytotoxicity against human KM12 cells assessed as cell growth at 10 uM; settings: for growth at 10 µM: Homo sapiens, KM12, read-out: Activity; procedure, shortened: as §1
RXF 393 = test: Cytotoxicity against human RXF393 cells assessed as cell growth at 10 uM; settings: for growth at 10 µM: Homo sapiens, RXF 393, read-out: Activity; procedure, shortened: as §1
HOP-92 = test: Cytotoxicity against human HOP92 cells assessed as cell growth at 10 uM; settings: for growth at 10 µM: Homo sapiens, HOP-92, read-out: Activity
Procedure, shortened: (§2)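 Single-concentration screen at 10 μM across the 60-cell-line panel (nine tissue types); growth percentage recorded per cell line, with inhibition taken as 100 minus growth percentage.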

SK-MEL-5 = test: Cytotoxicity against human SK-MEL-5 cells assessed as cell growth at 10 uM; settings: Homo sapiens, SK-MEL-5; read-out: Activity; procedure, shortened: as §1
IGROV-1 = test: Cytotoxicity against human IGROV1 cells assessed as cell growth at 10 uM; settings: Homo sapiens, IGROV-1; read-out: Activity; procedure, shortened: as §1
HL-60(TB) = test: Cytotoxicity against human HL-60(TB) cells assessed as cell growth at 10 uM; settings: for growth at 10 µM: Homo sapiens, HL-60, read-out: Activity
Procedure, shortened: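 Single-concentration 10 µM screen of HL-60(TB) within the 60-line panel, grown in RPMI 1640 with 5% FBS. The drug from DMSO stock is incubated 48 h at 37 °C, settled cells are TCA-fixed and SRB-stained, and absorbance is read at 515 nm. Percent growth is reported, and inhibition % is taken as 100 minus growth %.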

[1] = Cytotoxicity against human […] cells assessed as cell growth at 10 uM; settings: for growth at 10 µM: Homo sapiens, RPMI8266, read-out: Activity; procedure, shortened: as §1
A498 = test: Cytotoxicity against human A498 cells assessed as cell growth at 10 uM; settings: Homo sapiens, A498; read-out: Activity; procedure, shortened: as §2
CCRF-CEM = test: Cytotoxicity against human CCRF-CEM cells assessed as cell growth at 10 uM; settings: for growth at 10 µM: Homo sapiens, CCRF-CEM, read-out: Activity; procedure, shortened: as §2
[2] = Cytotoxicity against human Hs 578T cells assessed as cell growth at 10 uM; settings: read-out: Activity; procedure, shortened: as §2
M14 = test: Cytotoxicity against human M14 cells assessed as cell growth at 10 uM; settings: Homo sapiens, M14; read-out: Activity; procedure, shortened: as §1
NCI-H460 = test: Cytotoxicity against human NCI-H460 cells assessed as cell growth at 10 uM; settings: for growth at 10 µM: Homo sapiens, NCI-H460, read-out: Activity; procedure, shortened: as §1
SN12C = test: Cytotoxicity against human SN12C cells assessed as cell growth at 10 uM; settings: Homo sapiens, SN12C; read-out: Activity; procedure, shortened: as §1
SNB-19 = test: Cytotoxicity against human SNB19 cells assessed as cell growth at 10 uM; settings: read-out: Activity; procedure, shortened: as §1
A549 = test: Cytotoxicity against human A549 cells assessed as cell growth at 10 uM; settings: for growth at 10 µM: Homo sapiens, A549, read-out: Activity; procedure, shortened: as §2
786-0 = test: Cytotoxicity against human 786-0 cells assessed as cell growth at 10 uM; settings: Homo sapiens, 786-0; read-out: Activity; procedure, shortened: as §2
OVCAR-5 = test: Cytotoxicity against human OVCAR5 cells assessed as cell growth at 10 uM; settings: for growth at 10 µM: Homo sapiens, OVCAR-5, read-out: Activity; procedure, shortened: as §1
SK-MEL-2 = test: Cytotoxicity against human SK-MEL-2 cells assessed as cell growth at 10 uM; settings: Homo sapiens, SK-MEL-2; read-out: Activity; procedure, shortened: as §1
T47D = test: Cytotoxicity against human T47D cells assessed as cell growth at 10 uM; settings: Homo sapiens, T47D; read-out: Activity; procedure, shortened: as §1

Compound	growth at 10 µM (UACC-62) [%]	growth at 10 µM (NCI-H322M) [%]	growth at 10 µM (MDA-MB-435) [%]	growth at 10 µM (KM12) [%]	growth at 10 µM (HOP-92) [%]	growth at 10 µM (SK-MEL-5) [%]	growth at 10 µM (IGROV-1) [%]	growth at 10 µM (HL-60(TB)) [%]	growth at 10 µM [1] [%]	growth at 10 µM (A498) [%]	growth at 10 µM (CCRF-CEM) [%]	growth at 10 µM [2] [%]	growth at 10 µM (M14) [%]	growth at 10 µM (NCI-H460) [%]	growth at 10 µM (SN12C) [%]	growth at 10 µM (SNB-19) [%]	growth at 10 µM (A549) [%]	growth at 10 µM (786-0) [%]	growth at 10 µM (SK-MEL-2) [%]	growth at 10 µM (T47D) [%]	further results
Cc1ccc(Nc2nc(C)cc(-c3cccnc3)n2)c(C)c1	82.4	100	95.4	98.7	86.9	89.8	90.4	98.5	86.7	96.1	95.4	95.9	114	95.7	91.2	101	90.3	93.2	107	87.1	growth at 10 µM (RXF 393): 90.7%; growth at 10 µM (OVCAR-5): 106%
FC(F)(F)c1cc(Nc2nccc(-c3ccc(-c4ccccc4)nc3)n2)cc(C(F)(F)F)c1	85.3	99.7	109	105	89.7	102	77.8	113	96.2	110	89.7	94.8	81.4	107	86.1	109	97.3	101	91.6	80.1	growth at 10 µM (RXF 393): 143%; growth at 10 µM (OVCAR-5): 111%
FC(F)(F)c1cc(Nc2nccc(-c3ccc(Nc4ccccc4)nc3)n2)cc(C(F)(F)F)c1	99.1	96.6	108	112	100	99.1	102	105	98.3	104	96.6	101	111	109		91.6	96.2	105	92.1	84.5	growth at 10 µM (RXF 393): 107%; growth at 10 µM (OVCAR-5): 97.3%
O=C(Nc1cc(C(F)(F)F)cc(C(F)(F)F)c1)Nc1nccc(-c2ccc(Nc3ccccc3)nc2)n1	101	144	129	117	116	107	105	99.7	102	107	96.8	102	94.2	103	106	109	105	112	101	110	growth at 10 µM (OVCAR-5): 87%
CC(=O)c1ccccc1-c1ccc(-c2ccnc(NC(=O)Nc3cc(C(F)(F)F)cc(C(F)(F)F)c3)n2)cn1.Cl	94.3					103	91			113			98.2		88.4			79.5	78.8	85.4	Activity (NCI-H322M): 92.06%; Activity (KM12): 92.08%; Activity (RXF 393): 130.46%; Activity (HOP-92): 101%; Activity (HL-60(TB)): 98.79%; Activity [1]: 75.92%; Activity (CCRF-CEM): 88.36%; Activity (NCI-H460): 93.37%; Activity (A549): 93.55%; Activity (OVCAR-5): 81.55%
